Data: PMC11571001 (ACS Medicinal Chemistry Letters, 2024)
Entries after “also recorded” stand apart in the source; their conditions may differ.

Tests used:
[1] = tested on: HAP1/PARP1-knockout cell lysates; test: Protein ADP-ribosylation in HAP1/PARP1-KO cell lysates, immunoblot; format: biochemical, human; details: compound 100 μM; 600 μM NAD+; olaparib 100 μM as control
[2] = target: catalytic domain of human PARP5a (Homo sapiens, UniProt O95271); test: PARP5a auto-ADP-ribosylation, immunoblot with pan-ADPr binding reagent; format: biochemical; details: compound 100 μM, 300 μM NAD+
catalytic domain of human PARP5a, sequence (O95271 1112-1317): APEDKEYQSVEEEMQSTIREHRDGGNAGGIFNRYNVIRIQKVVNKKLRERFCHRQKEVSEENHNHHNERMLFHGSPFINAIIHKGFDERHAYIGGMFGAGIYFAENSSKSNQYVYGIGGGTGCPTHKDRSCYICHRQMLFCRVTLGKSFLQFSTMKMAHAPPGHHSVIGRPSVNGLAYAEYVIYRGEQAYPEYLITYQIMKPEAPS

[3] = tested on: HAP1 wild-type cell lysates; test: Protein ADP-ribosylation in HAP1 wild-type cell lysates, immunoblot; format: biochemical, human; details: compound 100 μM; 600 μM NAD+; olaparib 100 μM as control
[4] = target: T1, catalytic domain of human PARP10 (Homo sapiens, UniProt Q53GL7); test: PARP10 auto-ADP-ribosylation; format: biochemical; details: compound 100 μM; 300 μM NAD+; pan-ADPr binding reagent immunoblot
T1 sequence (Q53GL7 806-1025 limits assumed): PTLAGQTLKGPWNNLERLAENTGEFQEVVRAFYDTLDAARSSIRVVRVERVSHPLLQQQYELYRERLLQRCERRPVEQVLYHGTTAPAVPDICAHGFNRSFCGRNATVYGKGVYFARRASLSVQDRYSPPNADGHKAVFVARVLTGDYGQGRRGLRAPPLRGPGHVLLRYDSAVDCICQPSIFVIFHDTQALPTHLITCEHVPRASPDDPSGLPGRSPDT

full-length human PARP2 = full-length human PARP2 (Homo sapiens, UniProt Q9UGN5); test: PARP2 auto-poly-ADP-ribosylation, immunoblot with anti-PAR antibody; format: biochemical; details: compound 100 μM, 300 μM NAD+
full-length human PARP2, sequence (Q9UGN5 whole entry): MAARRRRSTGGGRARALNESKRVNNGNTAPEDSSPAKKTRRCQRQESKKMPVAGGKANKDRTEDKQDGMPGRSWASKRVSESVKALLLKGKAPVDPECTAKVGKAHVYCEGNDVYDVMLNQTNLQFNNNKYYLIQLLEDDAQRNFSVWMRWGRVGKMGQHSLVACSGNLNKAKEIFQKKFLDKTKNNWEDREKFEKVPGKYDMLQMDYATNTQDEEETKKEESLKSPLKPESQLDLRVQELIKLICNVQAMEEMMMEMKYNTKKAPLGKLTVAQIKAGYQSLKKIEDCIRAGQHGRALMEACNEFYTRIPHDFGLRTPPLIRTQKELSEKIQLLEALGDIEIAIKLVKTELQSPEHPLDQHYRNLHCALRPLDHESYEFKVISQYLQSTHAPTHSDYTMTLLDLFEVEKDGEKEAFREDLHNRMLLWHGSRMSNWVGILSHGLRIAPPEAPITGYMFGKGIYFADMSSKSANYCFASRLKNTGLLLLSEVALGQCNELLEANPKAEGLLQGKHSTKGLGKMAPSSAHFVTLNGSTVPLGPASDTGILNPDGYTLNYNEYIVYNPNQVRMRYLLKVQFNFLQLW
Method in brief: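 Full-length human enzyme was recombinantly expressed in and purified from bacteria. Auto-PARylation was run in the absence and presence of test compound at 100 μM. Immunoblots were probed with anti-PAR antibody and band signal was quantified.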

HeLa cells = test: Cellular ADP-ribosylation in H2O2-stimulated HeLa cells; format: cell-based, human; details: H2O2 1 mM, inhibitor 100 μM, 20 minutes
Method in brief: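 HeLa cells were stimulated with H2O2 and treated without or with test compound at 100 μM. Cellular ADP-ribosylation was imaged by confocal microscopy using an AF1521 macrodomain-based pan-ADPr binding reagent. Lysates were immunoblotted with the same pan-ADPr reagent, with anti-GAPDH as loading control. Densitometry was normalized to loading controls, and significance was reported as p < 0.05 and p < 0.01.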

inhibition of PARP2-catalyzed auto-modification (PARylation) (full-length human PARP2) | SMILES | effect on cellular ADP-ribosylation triggered by H2O2 (HeLa cells) | other results
reduced inhibition activities | CC(=O)c1cccc([C@@H](C)Oc2ccccc2C(N)=O)c1 [compound 4] |  | 
reduced inhibition activities | CC(=O)c1cccc([C@H](C)Oc2ccccc2C(N)=O)c1 [compound 5] |  | 
 | CC(=O)c1cccc(CCOc2ccccc2C(N)=O)c1 [compound 7] | no significant impact | 
 | CC(=O)c1cccc(CCOc2ccc(F)cc2C(N)=O)c1 [compound 8] | no significant impact | 
reduced inhibition activities | CC(=O)c1cccc(CCCOc2ccccc2C(N)=O)c1 [compound 9] |  | 
 | O=C(c1cc(Cc2n[nH]c(=O)c3ccccc23)ccc1F)N1CCN(C(=O)C2CC2)CC1 [olaparib, reference compound] | largely suppressed | 

SMILES | inhibition of PARP2-catalyzed auto-modification (PARylation) (full-length human PARP2) | effect on cellular ADP-ribosylation triggered by H2O2 (HeLa cells) | other results
CC(=O)c1cccc(COc2ccccc2C(N)=O)c1 [compound 3] | functions as an inhibitor for PARP2; also recorded: significantly inhibit |  | inhibition of protein ADP-ribosylation in HAP1/PARP1-KO cell lysates [1]: no significant differences to those of olaparib-treated ones and non-modified controls; inhibition of PARP5a-catalyzed auto-ADP-ribosylation [2]: significantly decreased levels of ADP-ribosylation; inhibition of protein ADP-ribosylation in HAP1-WT cell lysates [3]: significantly higher than those of olaparib-treated ones; inhibition of PARP10-catalyzed auto-ADP-ribosylation [4]: significantly decreased levels of ADP-ribosylation
